{"source": "ChEMBL document CHEMBL1138172", "about": "“Selective irreversible inhibition of fructose 1,6-bisphosphate aldolase from Trypanosoma brucei” (J Med Chem, 2006)", "key": {"[1]": {"molecular_target": "T1, Aldolase (Plasmodium falciparum) (UniProt Q27744)", "T1 sequence (whole entry)": "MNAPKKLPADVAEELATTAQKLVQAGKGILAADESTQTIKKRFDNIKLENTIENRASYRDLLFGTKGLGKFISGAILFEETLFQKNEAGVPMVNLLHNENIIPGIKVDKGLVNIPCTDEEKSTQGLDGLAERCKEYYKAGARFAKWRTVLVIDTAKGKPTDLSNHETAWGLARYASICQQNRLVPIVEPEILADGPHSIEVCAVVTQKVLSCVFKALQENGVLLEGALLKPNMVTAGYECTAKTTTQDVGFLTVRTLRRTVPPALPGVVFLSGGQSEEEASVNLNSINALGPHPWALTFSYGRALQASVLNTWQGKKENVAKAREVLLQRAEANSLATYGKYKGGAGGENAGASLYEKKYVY", "test": "Residual activity against Plasmodium falciparum class1 Aldolase at 100 uM after 15 min", "summary_of_the_method": "(§1)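 Aldolases from different sources, including mammalian (human liver) and protozoan parasite enzymes, were each incubated at 0.2 mg/mL with the inhibitor at 100 µM. Residual enzyme activity was then measured.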"}, "[2]": {"molecular_target": "T2, Fructose-bisphosphate aldolase, glycosomal (Trypanosoma brucei brucei) (UniProt P07752)", "T2 sequence (whole entry)": "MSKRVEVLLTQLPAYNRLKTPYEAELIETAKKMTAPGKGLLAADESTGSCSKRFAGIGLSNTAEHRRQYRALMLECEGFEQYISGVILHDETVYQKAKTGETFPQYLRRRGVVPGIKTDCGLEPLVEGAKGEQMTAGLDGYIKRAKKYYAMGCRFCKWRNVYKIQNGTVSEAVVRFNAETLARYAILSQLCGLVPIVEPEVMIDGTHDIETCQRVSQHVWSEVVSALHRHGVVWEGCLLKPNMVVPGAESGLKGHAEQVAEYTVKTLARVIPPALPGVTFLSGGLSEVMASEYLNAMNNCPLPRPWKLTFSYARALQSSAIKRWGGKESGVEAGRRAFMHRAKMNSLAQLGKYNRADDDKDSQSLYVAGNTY", "test": "Protection of inhibitory activity by FBP against Trypanosoma brucei aldolase at 1 mM after 5 min", "parameters": "scale not given: the % may be the effect or the level left"}, "[3]": {"molecular_target": "T2, Fructose-bisphosphate aldolase, glycosomal (Trypanosoma brucei brucei)", "test": "Protection of inhibitory activity by DHAP against Trypanosoma brucei aldolase at 0.25 mM after 15 min", "parameters": "scale not given: the % may be the effect or the level left"}, "[4]": {"molecular_target": "T2, Fructose-bisphosphate aldolase, glycosomal (Trypanosoma brucei brucei)", "test": "Protection of inhibitory activity by HBP against Trypanosoma brucei aldolase at 1 mM after 5 min", "parameters": "scale not given: the % may be the effect or the level left"}, "[5]": {"molecular_target": "T2, Fructose-bisphosphate aldolase, glycosomal (Trypanosoma brucei brucei)", "test": "Residual activity against Trypanosoma brucei class1 Aldolase at 0.5 mM after 5 min"}, "[6]": {"molecular_target": "T2, Fructose-bisphosphate aldolase, glycosomal (Trypanosoma brucei brucei)", "test": "Protection of inhibitory activity by NBP against Trypanosoma brucei aldolase at 1 mM after 15 min", "parameters": "scale not given: the % may be the effect or the level left"}, "[7]": {"molecular_target": "T3, Fructose-bisphosphate aldolase A (Oryctolagus cuniculus) (UniProt P00883)", "T3 sequence (whole entry)": "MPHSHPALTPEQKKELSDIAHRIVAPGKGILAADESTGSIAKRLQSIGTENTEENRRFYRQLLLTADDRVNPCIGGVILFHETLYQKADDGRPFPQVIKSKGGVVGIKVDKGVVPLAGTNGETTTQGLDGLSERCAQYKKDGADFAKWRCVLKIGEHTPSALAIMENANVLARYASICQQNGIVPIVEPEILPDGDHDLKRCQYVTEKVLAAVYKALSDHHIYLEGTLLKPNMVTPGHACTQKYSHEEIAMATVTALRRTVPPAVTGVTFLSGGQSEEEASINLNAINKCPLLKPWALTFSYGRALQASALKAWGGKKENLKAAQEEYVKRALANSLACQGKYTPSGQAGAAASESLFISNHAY", "test": "Residual activity against rabbit muscle class1 Aldolase at 0.1 mM after 5 min", "conditions": "Muscle tissue"}, "[8]": {"molecular_target": "T2, Fructose-bisphosphate aldolase, glycosomal (Trypanosoma brucei brucei)", "test": "Residual activity against Trypanosoma brucei class1 Aldolase at 0.02 mM after 5 min"}, "[9]": {"molecular_target": "T2, Fructose-bisphosphate aldolase, glycosomal (Trypanosoma brucei brucei)", "test": "Protection of inhibitory activity by NBP against Trypanosoma brucei aldolase at 1 mM after 5 min", "parameters": "scale not given: the % may be the effect or the level left"}, "[10]": {"molecular_target": "T4, Fructose-1,6-bisphospate aldolase (Leishmania mexicana) (UniProt Q9U5N6)", "T4 sequence (whole entry)": "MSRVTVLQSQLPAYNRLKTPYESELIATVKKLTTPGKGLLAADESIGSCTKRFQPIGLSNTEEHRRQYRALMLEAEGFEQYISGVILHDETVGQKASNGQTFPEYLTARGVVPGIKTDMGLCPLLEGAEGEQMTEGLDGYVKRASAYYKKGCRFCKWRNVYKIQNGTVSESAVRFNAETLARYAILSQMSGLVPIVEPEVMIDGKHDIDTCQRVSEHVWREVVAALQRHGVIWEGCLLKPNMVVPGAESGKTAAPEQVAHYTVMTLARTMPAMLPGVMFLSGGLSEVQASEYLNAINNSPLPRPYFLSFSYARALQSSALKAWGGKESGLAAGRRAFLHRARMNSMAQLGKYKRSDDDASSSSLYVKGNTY", "test": "Residual activity against Leishmania mexicana class1 Aldolase at 100 uM after 15 min", "summary_of_the_method": "as §1"}, "[11]": {"molecular_target": "T2, Fructose-bisphosphate aldolase, glycosomal (Trypanosoma brucei brucei)", "test": "Residual activity against Trypanosoma brucei class1 Aldolase at 0.02 mM after 15 min"}, "[12]": {"molecular_target": "T2, Fructose-bisphosphate aldolase, glycosomal (Trypanosoma brucei brucei)", "test": "Protection of inhibitory activity by DHAP against Trypanosoma brucei aldolase at 10 mM after 5 min", "parameters": "scale not given: the % may be the effect or the level left"}, "[13]": {"molecular_target": "T2, Fructose-bisphosphate aldolase, glycosomal (Trypanosoma brucei brucei)", "test": "Protection of inhibitory activity by FBP against Trypanosoma brucei aldolase at 10 mM after 5 min", "parameters": "scale not given: the % may be the effect or the level left"}, "[14]": {"molecular_target": "T2, Fructose-bisphosphate aldolase, glycosomal (Trypanosoma brucei brucei)", "test": "Protection of inhibitory activity by FBP against Trypanosoma brucei aldolase at 1 mM after 15 min", "parameters": "scale not given: the % may be the effect or the level left"}, "[15]": {"molecular_target": "T3, Fructose-bisphosphate aldolase A (Oryctolagus cuniculus)", "test": "Residual activity against rabbit muscle class1 Aldolase at 0.1 mM after 15 min", "conditions": "Muscle tissue"}, "[16]": {"molecular_target": "T2, Fructose-bisphosphate aldolase, glycosomal (Trypanosoma brucei brucei)", "test": "Protection of inhibitory activity by HBP against Trypanosoma brucei aldolase at 0.1 mM after 5 min", "parameters": "scale not given: the % may be the effect or the level left"}, "[17]": {"molecular_target": "T2, Fructose-bisphosphate aldolase, glycosomal (Trypanosoma brucei brucei)", "test": "Residual activity against Trypanosoma brucei class1 Aldolase at 0.5 mM after 15 min"}, "[18]": {"molecular_target": "T5, Fructose-bisphosphate aldolase, glycosomal (Trypanosoma brucei brucei, UniProt P07752)", "T5 sequence (P07752 whole entry)": "T2 sequence (whole entry)", "test": "Inhibition of Trypanosoma brucei class1 Aldolase"}, "[19]": {"molecular_target": "Fructose-bisphosphate aldolase B (Homo sapiens) (UniProt P05062)", "sequence (P05062 whole entry, looked up)": "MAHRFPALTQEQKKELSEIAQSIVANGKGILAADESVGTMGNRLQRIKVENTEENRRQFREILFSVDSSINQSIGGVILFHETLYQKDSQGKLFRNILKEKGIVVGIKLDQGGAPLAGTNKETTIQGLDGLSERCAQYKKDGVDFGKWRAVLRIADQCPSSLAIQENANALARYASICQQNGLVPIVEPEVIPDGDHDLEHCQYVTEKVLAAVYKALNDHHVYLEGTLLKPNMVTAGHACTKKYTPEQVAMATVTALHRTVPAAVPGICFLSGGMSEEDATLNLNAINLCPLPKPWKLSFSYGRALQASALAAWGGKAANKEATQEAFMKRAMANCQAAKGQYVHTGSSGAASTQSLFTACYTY", "test": "Residual activity against human liver class1 Aldolase at 100 uM after 15 min"}, "[20]": {"molecular_target": "T2, Fructose-bisphosphate aldolase, glycosomal (Trypanosoma brucei brucei)", "test": "Protection of inhibitory activity by DHAP against Trypanosoma brucei aldolase at 0.5 mM after 5 min", "parameters": "scale not given: the % may be the effect or the level left"}, "[21]": {"molecular_target": "T3, Fructose-bisphosphate aldolase A (Oryctolagus cuniculus)", "test": "Residual activity against rabbit muscle class1 Aldolase at 1 mM after 5 min", "conditions": "Muscle tissue"}, "[22]": {"molecular_target": "T2, Fructose-bisphosphate aldolase, glycosomal (Trypanosoma brucei brucei)", "test": "Protection of inhibitory activity by DHAP against Trypanosoma brucei aldolase at 1 mM after 15 min", "parameters": "scale not given: the % may be the effect or the level left"}, "[23]": {"molecular_target": "T2, Fructose-bisphosphate aldolase, glycosomal (Trypanosoma brucei brucei)", "test": "Protection of inhibitory activity by DHAP against Trypanosoma brucei aldolase at 1 mM after 5 min", "parameters": "scale not given: the % may be the effect or the level left"}, "[24]": {"molecular_target": "T2, Fructose-bisphosphate aldolase, glycosomal (Trypanosoma brucei brucei)", "test": "Protection of inhibitory activity by FBP against Trypanosoma brucei aldolase at 10 mM after 15 min", "parameters": "scale not given: the % may be the effect or the level left"}, "[25]": {"molecular_target": "T2, Fructose-bisphosphate aldolase, glycosomal (Trypanosoma brucei brucei)", "test": "Protection of inhibitory activity by HBP against Trypanosoma brucei aldolase at 1 mM after 15 min", "parameters": "scale not given: the % may be the effect or the level left"}, "[26]": {"molecular_target": "T3, Fructose-bisphosphate aldolase A (Oryctolagus cuniculus)", "test": "Residual activity against rabbit muscle class1 Aldolase at 1 mM after 15 min", "conditions": "Muscle tissue"}, "[27]": {"molecular_target": "T2, Fructose-bisphosphate aldolase, glycosomal (Trypanosoma brucei brucei)", "test": "Residual activity against Trypanosoma brucei class1 Aldolase at 100 uM after 15 min", "summary_of_the_method": "as §1"}, "[28]": {"molecular_target": "T2, Fructose-bisphosphate aldolase, glycosomal (Trypanosoma brucei brucei)", "test": "Protection of inhibitory activity by DHAP against Trypanosoma brucei aldolase at 10 mM after 15 min", "parameters": "scale not given: the % may be the effect or the level left"}, "[29]": {"molecular_target": "T2, Fructose-bisphosphate aldolase, glycosomal (Trypanosoma brucei brucei)", "test": "Protection of inhibitory activity by HBP against Trypanosoma brucei aldolase at 0.1 mM after 15 min", "parameters": "scale not given: the % may be the effect or the level left"}, "[30]": {"molecular_target": "T2, Fructose-bisphosphate aldolase, glycosomal (Trypanosoma brucei brucei)", "test": "Protection of inhibitory activity by DHAP against Trypanosoma brucei aldolase at 0.5 mM after 15 min", "parameters": "scale not given: the % may be the effect or the level left"}, "[31]": {"molecular_target": "T2, Fructose-bisphosphate aldolase, glycosomal (Trypanosoma brucei brucei)", "test": "Inhibitory activity against mutated recombinant Trypanosoma brucei aldolase K116M"}, "[32]": {"molecular_target": "T2, Fructose-bisphosphate aldolase, glycosomal (Trypanosoma brucei brucei)", "test": "Protection of inhibitory activity by DHAP against Trypanosoma brucei aldolase at 0.25 mM after 5 min", "parameters": "scale not given: the % may be the effect or the level left"}}, "note": "Active and inactive are the calls of the source. No cut-off for these calls is given here.", "data": [{"smiles": "O=Cc1c(O)ccc2cc(OP(=O)(O)O)ccc12", "values": [{"measurement": "Activity", "setting": "[1]", "result": 30, "unit": "%"}, {"measurement": "Activity", "setting": "[2]", "result": 80, "unit": "%"}, {"measurement": "Activity", "setting": "[3]", "result": 48, "unit": "%"}, {"measurement": "Activity", "setting": "[4]", "result": 100, "unit": "%"}, {"measurement": "Activity", "setting": "[5]", "result": "< 20", "unit": "%"}, {"measurement": "Activity", "setting": "[6]", "result": 100, "unit": "%"}, {"measurement": "Activity", "setting": "[7]", "result": 100, "unit": "%"}, {"measurement": "Activity", "setting": "[8]", "result": 75, "unit": "%"}, {"measurement": "Activity", "setting": "[9]", "result": 100, "unit": "%"}, {"measurement": "Activity", "setting": "[10]", "result": 15, "unit": "%"}, {"measurement": "Activity", "setting": "[11]", "result": 50, "unit": "%"}, {"measurement": "Activity", "setting": "[12]", "result": 80, "unit": "%"}, {"measurement": "Activity", "setting": "[13]", "result": 100, "unit": "%"}, {"measurement": "Activity", "setting": "[14]", "result": 51, "unit": "%"}, {"measurement": "Activity", "setting": "[15]", "result": 100, "unit": "%"}, {"measurement": "Activity", "setting": "[16]", "result": 100, "unit": "%"}, {"measurement": "Activity", "setting": "[17]", "result": 0, "unit": "%"}, {"measurement": "Ki", "setting": "[18]", "result": 23, "unit": "µM"}, {"measurement": "Activity", "setting": "[19]", "result": 100, "unit": "%"}, {"measurement": "Activity", "setting": "[20]", "result": 63, "unit": "%"}, {"measurement": "Activity", "setting": "[21]", "result": 80, "unit": "%"}, {"measurement": "Activity", "setting": "[22]", "result": 52, "unit": "%"}, {"measurement": "Activity", "setting": "[23]", "result": 60, "unit": "%"}, {"measurement": "Activity", "setting": "[24]", "result": 89, "unit": "%"}, {"measurement": "Activity", "setting": "[25]", "result": 100, "unit": "%"}, {"measurement": "Activity", "setting": "[26]", "result": 80, "unit": "%"}, {"measurement": "Activity", "setting": "[27]", "result": "< 0.5", "unit": "%"}, {"measurement": "Activity", "setting": "[28]", "result": 70, "unit": "%"}, {"measurement": "Activity", "setting": "[29]", "result": 100, "unit": "%"}, {"measurement": "Activity", "setting": "[30]", "result": 44, "unit": "%"}, {"measurement": "inhibition", "setting": "[31]", "result": "inactive"}, {"measurement": "Activity", "setting": "[32]", "result": 56, "unit": "%"}]}]}
